The record followed here is ChEMBL document CHEMBL1132117, “Novel potential agents for human cytomegalovirus infection: synthesis and antiviral activity evaluation of benzothiadiazine dioxide acyclonucleosides” (J Med Chem, 1999).

Molecules are shown by their SMILES. Values after ≈ are worked out from the molar mass of the structure shown.

The subject of experiment [1] is Human betaherpesvirus 5. In words: The concentration required to reduce virus plaque formation by 50% was measured on AD-169 strains of human cytomegalovirus. The class given is functional, organism-based.
In experiment [2] the test system is Human alphaherpesvirus 3. In words: The concentration required to reduce virus plaque formation by 50% was measured on 07/1 strain of VZV expressing viral thymidine kinase(TK-). The class given is functional, organism-based.
In experiment [3] the test system is Human betaherpesvirus 5. In words: The concentration required to reduce virus plaque formation by 50% was measured on Davis strains of human cytomegalovirus. The class given is functional, organism-based.
The test system of experiment [4] is HEL. Description: The concentration required to reduce cell growth by 50% was measured on Human Embryonic Lung (HEL) cells. The class given is functional. The gist of the method: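 HEL fibroblasts seeded at 5 × 10³ cells/well and grown 24 h, then given compound dilutions in duplicate. Cells counted with a Coulter counter after 3 days at 37 °C in 5% CO₂.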
Experiment [5] concerns Human alphaherpesvirus 3. Description: The concentration required to reduce virus plaque formation by 50% was measured on OKA strain of VZV expressing viral thymidine kinase(TK+). The class given is functional, organism-based.
The subject of experiment [6] is Human immunodeficiency virus 2. In words: Concentration of the required to protect CEM cells of Human T-lymphocyte against Cytopathogenicity of HIV-2 by 50%. The class given is functional, organism-based. The conditions noted are these: Human immunodeficiency virus 2, CCRF-CEM. The gist of the method: (§1)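 CEM cells at 4 × 10⁵ cells/mL infected with HIV-1 (IIIB) or HIV-2 (ROD) at ~100 CCID₅₀/mL, then mixed with serial compound dilutions. Giant cell formation scored microscopically after 4 days. Triplicate assays.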
(Protection from cytopathic effect is a common read-out in antiviral testing.)

Experiment [7] has as its system CCRF-CEM. Description: The concentration required to reduce 50% cell viability on CEM cells of Human T-lymphocyte. The class given is functional. The procedure, abridged: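 Uninfected CEM cells exposed to compound dilutions. Triplicate assays.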
Experiment [8] has as its system Human alphaherpesvirus 3. In words: The concentration required to reduce virus plaque formation by 50% was measured on YS/Rstrain of VZV expressing viral thymidine kinase(TK-). The class given is functional, organism-based.
The subject of experiment [9] is HEL. Description: The minimum cytotoxic concentration was measured on Human Embryonic Lung (HEL) cells. The class given is functional. The procedure, abridged: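 Minimum toxic concentration is the lowest concentration giving a microscopically detectable change in morphology of normal HEL cells. Duplicate assays.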
Experiment [10] concerns Human alphaherpesvirus 3. In words: The concentration required to reduce virus plaque formation by 50% was measured on YS strain of VZV expressing viral thymidine kinase(TK+). The class given is functional, organism-based.
Experiment [11] deals with Human immunodeficiency virus 1. In words: Concentration of the required to protect CEM cells of Human T-lymphocyte against Cytopathogenicity of HIV-1(III-B) by 50%. The class given is functional, organism-based. The following applies: Human immunodeficiency virus 1, CCRF-CEM. The gist of the method:
as §1

Usually IC50 stands for the concentration that gives 50% inhibition. High values mean lower potency, low ones higher potency. What is called CC50 is the concentration giving 50% cytotoxicity. Usually EC50 stands for the concentration giving half of the maximal effect. Lower therefore signals greater potency. As to `O=C1c2ccccc2NS(=O)(=O)N1COCCO`, the IC50 in experiment [1], in experiment [2], in [3], in experiment [5], in [8] and in [10] was above 50 µg/mL throughout. The CC50 in experiment [4] was 160 µg/mL (≈ 588 µM); in [7] it was above 200 µg/mL. Moreover, the EC50 in experiment [6] and in [11] was above 40 µg/mL throughout. The MCC in experiment [9] was above 50 µg/mL.

Regarding `O=C1c2ccccc2NS(=O)(=O)N1Cc1ccccc1`, the IC50 in [1] is above 20 µg/mL; in experiment [2], 48 µg/mL (≈ 166 µM); in [3] it was above 20 µg/mL; in experiment [5], above 50 µg/mL; in [8] it was above 50 µg/mL; in experiment [10] it was above 50 µg/mL. The CC50 in experiment [4] is above 50 µg/mL; in experiment [7], above 200 µg/mL. For the same compound, the EC50 in experiment [6] and in [11] was above 200 µg/mL throughout. The MCC in [9] worked out at 50 µg/mL.

For the compound `CC(=O)OCCOCN1c2ccccc2C(=O)NS1(=O)=O`, the IC50 in experiment [1], in experiment [2], in experiment [3], in experiment [5], in experiment [8] and in [10] was above 50 µg/mL each time. Moreover, the half-maximal cytotoxic concentration (CC50) in experiment [4] and in experiment [7] was above 200 µg/mL throughout. Also, the concentration for a half-maximal effect (EC50) in [6] and in [11] was above 200 µg/mL throughout. The compound further gave an MCC in experiment [9] above 50 µg/mL.

As to `CC(=O)OCCOCN1C(=O)c2ccccc2NS1(=O)=O`, the IC50 in experiment [1], in experiment [2], in [3], in experiment [5], in experiment [8] and in experiment [10] was above 50 µg/mL in each case. In addition, the cytotoxic concentration (CC50) in experiment [4] and in experiment [7] was above 200 µg/mL each time. The EC50 in experiment [6] and in experiment [11] was above 200 µg/mL each time. The compound further yielded an MCC in [9] above 50 µg/mL.

With `O=C1NS(=O)(=O)N(COCc2ccccc2)c2ccccc21`, the IC50 in experiment [1], in [2], in experiment [3], in experiment [5], in experiment [8] and in experiment [10] was above 50 µg/mL throughout. For the same compound, the CC50 in experiment [4] is above 50 µg/mL; in experiment [7], above 200 µg/mL. Besides, the EC50 in [6] and in experiment [11] was above 40 µg/mL throughout. For the same compound, the MCC in experiment [9] is above 50 µg/mL.

As to `CC(=O)OCCOCN1c2ccccc2C(=O)N(Cc2ccccc2)S1(=O)=O`, the IC50 in [1] is above 20 µg/mL; in experiment [2] it was 44 µg/mL (≈ 109 µM); in experiment [3], above 50 µg/mL; in experiment [5], 42 µg/mL (≈ 104 µM); in experiment [8] it was above 20 µg/mL; in experiment [10], above 50 µg/mL. Besides, the figures for the CC50 in experiment [4] and in [7] were 100 µg/mL (≈ 247 µM) and 103 µg/mL (≈ 255 µM), respectively. Besides, the EC50 in experiment [6] and in [11] was above 40 µg/mL in each case. The compound further showed an MCC in experiment [9] of 50 µg/mL.

As to `O=C(OCCOCN1c2ccccc2C(=O)N(Cc2ccccc2)S1(=O)=O)c1ccccc1`, the half-inhibitory concentration (IC50) in experiment [1] was 13 µg/mL (≈ 27.9 µM); in [2] it was above 20 µg/mL; in experiment [3], above 20 µg/mL; in experiment [5], above 20 µg/mL; in experiment [8] it was 12 µg/mL (≈ 25.7 µM); in experiment [10], above 20 µg/mL. The figures for the half-maximal cytotoxic concentration (CC50) in experiment [4] and in experiment [7] were 17 µg/mL (≈ 36.4 µM) and 100 µg/mL (≈ 214 µM), respectively. For the same compound, the EC50 in [6] and in experiment [11] was above 40 µg/mL in each case. The compound also registered an MCC in [9] of 50 µg/mL.

Turning to `O=C1c2ccccc2N(COCCO)S(=O)(=O)N1Cc1ccccc1`, the concentration for half-maximal inhibition (IC50) is above 20 µg/mL in [1]; 55 µg/mL (≈ 152 µM) in experiment [2]; above 50 µg/mL in experiment [3]; 43 µg/mL (≈ 119 µM) in experiment [5]; above 20 µg/mL in experiment [8]; above 50 µg/mL in experiment [10]. Further, the CC50 came to 125 µg/mL (≈ 345 µM) in experiment [4] and 89 µg/mL (≈ 246 µM) in experiment [7]. Also, the 50% effective concentration (EC50) in experiment [6] and in experiment [11] was above 40 µg/mL each time. In [9], the MCC was above 50 µg/mL.

Regarding `O=C1NS(=O)(=O)N(COCCO)c2ccccc21`, the IC50 in experiment [1], in [2], in [3], in experiment [5], in experiment [8] and in [10] was above 50 µg/mL each time. For the same compound, the CC50 in experiment [4] turned out to be 112 µg/mL (≈ 411 µM); in experiment [7] it was 15 µg/mL (≈ 55.1 µM). Also, the EC50 in experiment [6] and in [11] was above 40 µg/mL each time. The compound further gave an MCC in experiment [9] above 50 µg/mL.

Regarding `CCCOCN1c2ccccc2C(=O)NS1(=O)=O`, the IC50 in [1], in experiment [2], in experiment [3], in experiment [5], in experiment [8] and in experiment [10] was above 50 µg/mL throughout. Moreover, the CC50 was above 50 µg/mL in experiment [4] and above 200 µg/mL in experiment [7]. Further, the EC50 in experiment [6] and in [11] was above 40 µg/mL in each case. This compound also gave an MCC in experiment [9] above 50 µg/mL.

In the case of `C#CCOCN1c2ccccc2C(=O)N(Cc2ccccc2)S1(=O)=O`, the IC50 came out at 12 µg/mL (≈ 33.7 µM) in experiment [1]; 11 µg/mL (≈ 30.9 µM) in [2]; 12 µg/mL (≈ 33.7 µM) in experiment [3]; 21 µg/mL (≈ 58.9 µM) in experiment [5]; 13 µg/mL (≈ 36.5 µM) in [8]; 24 µg/mL (≈ 67.3 µM) in [10]. The 50% cytotoxic concentration (CC50) in experiment [4] was above 50 µg/mL; in experiment [7], 23 µg/mL (≈ 64.5 µM). For the same compound, the EC50 in [6] and in experiment [11] was above 8 µg/mL each time. In [9], this compound showed an MCC of 50 µg/mL.

Consider `O=C1c2ccccc2N(Cc2ccccc2)S(=O)(=O)N1COCc1ccccc1`, for which the IC50 was 3.5 µg/mL (≈ 8.57 µM) in [1]; above 5 µg/mL in experiment [2]; 3.7 µg/mL (≈ 9.06 µM) in experiment [3]; above 5 µg/mL in experiment [5]; 3 µg/mL (≈ 7.34 µM) in [8]; above 5 µg/mL in experiment [10]. For the same compound, the cytotoxic concentration (CC50) is above 40 µg/mL in [4] and 100 µg/mL (≈ 245 µM) in experiment [7]. Besides, the results for the EC50 in experiment [6] and in [11] were 20 µg/mL (≈ 49 µM) and 15 µg/mL (≈ 36.7 µM), respectively. In experiment [9], this compound showed an MCC of 20 µg/mL.

On to `O=C1c2ccccc2N(COCc2ccccc2)S(=O)(=O)N1Cc1ccccc1`, for which the half-inhibitory concentration (IC50) in [1] is 8 µg/mL (≈ 19.6 µM); in [2] it was above 5 µg/mL; in [3], 11 µg/mL (≈ 26.9 µM); in [5], 20 µg/mL (≈ 49 µM); in [8] it was above 5 µg/mL; in experiment [10], 20 µg/mL (≈ 49 µM). The figures for the CC50 in experiment [4] and in experiment [7] were above 50 µg/mL and 25 µg/mL (≈ 61.2 µM), respectively. Besides, the EC50 in [6] and in [11] was above 8 µg/mL in each case. The MCC in experiment [9] is above 50 µg/mL.

For the compound `Nc1nc2c(ncn2COCCO)c(=O)[nH]1` [ACYCLOVIR], in experiment [4], the CC50 is above 200 µg/mL. The MCC in experiment [9] was above 50 µg/mL.

With `Nc1nc2c(ncn2COC(CO)CO)c(=O)[nH]1` [GANCICLOVIR], the results for the concentration for half-maximal inhibition (IC50) in [1] and in experiment [3] were 1.2 µg/mL (≈ 4.7 µM) and 1.9 µg/mL (≈ 7.44 µM), respectively. The compound also had a CC50 in [4] above 50 µg/mL. Besides, the MCC in experiment [9] was above 50 µg/mL.
